Source: ChEMBL document CHEMBL1148398, “Design, synthesis, and biological evaluation of thio-containing compounds with serum HDL-cholesterol-elevating properties” (2004)

Key:
Cricetinae gen. sp. [1] = test: Effect of compound on aspartate aminotransferase (AST) levels in 2nd group of cholesterol-fed male hamsters at 10 mg/kg/day after 14 days of treatment; conditions: Mesocricetus auratus
Cricetinae gen. sp. [2] = test: Percent change in high-density lipoprotein cholesterol following oral administration of compound in hypercholesterolemic hamsters at 100 mg/kg/day for 14 days; type: functional
Summary of the method: (§1)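 Male Syrian Golden hamsters pre-fed chow plus 0.25% cholesterol for 2 weeks and kept on it. Dosed 100 mg/kg/day by oral gavage in 2% Tween 80/saline for 14 days. Serum total cholesterol and glycerol-blanked triglycerides read enzymatically; lipoproteins separated by FPLC with cholesterol measured in each fraction. % change versus vehicle controls; six per group, p < 0.05.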

Mesocricetus auratus [3] = test: Effect of compound on liver weight in 4th group of cholesterol-fed male hamsters at 100 mg/kg/day after 14 days of treatment
Rattus norvegicus [4] = test: Effect of compound on relative liver weight in 7th group of normal chow-fed male rats after a dose of 100 mg/kg/day; type: functional
Summary of the method: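 Chow-fed male Sprague–Dawley CD rats, 60–80 g, dosed by oral gavage once daily for 4 days in 1.3% Tween 80/0.25% CMC. Fasted overnight and sacrificed 24 h after the last dose. Liver weight expressed as % of body weight at termination. Six per group, mean ± SEM.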

Rattus norvegicus [5] = test: Effect of compound on alanine aminotransferase (ALT) levels in 1st group of normal chow-fed male rats after a dose of 1 mg/kg/day; type: functional, organism-based
Summary of the method: (§2)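 Male Sprague–Dawley CD rats (60–80 g) on standard chow under a reversed 12 h light/dark cycle. Compound was suspended in 1.3% Tween 80/0.25% CMC and given as a single daily oral gavage dose for 4 days. Rats were fasted overnight and killed 24 h after the last dose. Serum ALT, AST, ALKP and LDH were read on a clinical analyzer. Weight gain was start versus end weight. Mean ± SEM, n = 6.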

Rattus norvegicus [6] = test: Effect of compound on aspartate aminotransferase (AST) levels in 1st group of normal chow-fed male rats after a dose of 1 mg/kg/day; type: functional, organism-based
Summary of the method: as §2

Cricetinae gen. sp. [7] = test: Effect of compound on low-density lipoprotein cholesterol levels in 4th group of cholesterol-fed male hamsters at 100 mg/kg/day after 14 days of treatment; conditions: Mesocricetus auratus
Cricetinae gen. sp. [8] = test: Percent change in total plasma cholesterol following oral administration of compound in hypercholesterolemic hamsters at 100 mg/kg/day for 14 days; type: functional
Summary of the method: as §1

Rattus norvegicus [9] = test: Effect of compound on lactic dehydrogenase (LDH) levels in 5th group of normal chow-fed male rats after a dose of 20 mg/kg/day; type: functional, organism-based
Summary of the method: (§3)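 Male Sprague–Dawley CD rats, 60–80 g, on chow with a reverse 12 h light/dark cycle. Given one oral gavage dose daily for 4 days, suspended in 1.3% Tween 80/0.25% CMC. Fasted overnight and sacrificed 24 h after the last dose for blood and liver. Serum liver enzymes read on a clinical analyzer. Six per group, mean ± SEM.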

Rattus norvegicus [10] = test: Effect of compound on triglycerides level in 3rd group of normal chow-fed male rats after a dose of 5 mg/kg/day; type: functional, organism-based
Summary of the method: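 Male Sprague–Dawley CD rats (60–80 g) on Purina 5001 chow with a reverse 12 h light/dark cycle. Dosed once daily by oral gavage for 4 days, suspended in 1.3% Tween 80 / 0.25% CMC. Fasted overnight and bled 24 h after the last dose. Serum TC and glycerol-blanked TG measured enzymatically; VLDL-C by FPLC fractionation with cholesterol assay. n=6, mean ± SEM.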

Cricetinae gen. sp. [11] = test: Effect of compound on alkaline phosphatase (ALKP) levels in 4th group of cholesterol-fed male hamsters at 100 mg/kg/day after 14 days of treatment; conditions: Mesocricetus auratus
Cricetinae gen. sp. [12] = test: Effect of compound on alanine aminotransferase (ALT) levels in 4th group of cholesterol-fed male hamsters at 100 mg/kg/day after 14 days of treatment; conditions: Mesocricetus auratus
Mesocricetus auratus [13] = test: Effect of compound on gain in body weight in 1st group of cholesterol-fed male hamsters at 3 mg/kg/day after 14 days of treatment
Rattus norvegicus [14] = test: Effect of compound on serum high-density lipoprotein cholesterol concentration in chow-fed male rats at a dose of 100 mg/kg/day; type: functional, organism-based
Summary of the method: (§4)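 Separate dose-response study in male Sprague–Dawley CD rats, 60–80 g, on chow. Oral gavage once daily for 4 days in 1.3% Tween 80 / 0.25% CMC; fasted overnight, bled 24 h after last dose. Apo-A1 by ELISA with rabbit anti-rat primary, alkaline phosphatase-conjugated anti-rabbit IgG and p-nitrophenyl phosphate substrate. HDL-C by FPLC fractionation. Mean ± SEM, six per group.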

Rattus norvegicus [15] = test: Effect of compound on serum apolipoprotein A1 concentration in chow-fed male rats at a dose of 5 mg/kg/day; type: functional, organism-based
Summary of the method: as §4

Rattus norvegicus [16] = test: Effect of compound on serum high-density lipoprotein cholesterol concentration in chow-fed male rats at a dose of 10 mg/kg/day; type: functional, organism-based
Summary of the method: as §4

Rattus norvegicus [17] = test: Percent change in high-density lipoprotein cholesterol in hypercholesterolemic rats dosed at 100 mg/kg/day for 8 days; type: functional
Rattus norvegicus [18] = test: Effect of compound on lactic dehydrogenase (LDH) levels in 6th group of normal chow-fed male rats after a dose of 50 mg/kg/day; type: functional, organism-based
Summary of the method: as §3

Rattus norvegicus [19] = test: Effect of compound on alanine aminotransferase (ALT) levels in 4th group of normal chow-fed male rats after a dose of 10 mg/kg/day
Rattus norvegicus [20] = test: Effect of compound on thyroxine levels in 1st group of normal chow-fed male rats after a dose of 1 mg/kg/day; type: functional, organism-based
Summary of the method: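 Male Sprague–Dawley CD rats, 60–80 g, on standard chow with reverse 12 h light/dark cycle. One oral gavage dose daily for 4 days, suspended in 1.3% Tween 80 and 0.25% CMC. Fasted overnight; sacrificed 24 h after the last dose. Serum TC on clinical analyzer, lipoproteins by FPLC with cholesterol per fraction, T4 on analyzer. Mean ± SEM, six rats per group.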

Rattus norvegicus [21] = test: Effect of compound on high-density lipoprotein cholesterol levels in 5th group of normal chow-fed male rats after a dose of 20 mg/kg/day; type: functional, organism-based
Rattus norvegicus [22] = test: Effect of compound on alanine aminotransferase (ALT) levels in 5th group of normal chow-fed male rats after a dose of 20 mg/kg/day; type: functional, organism-based
Summary of the method: as §2

Rattus norvegicus [23] = test: Percent change in high-density lipoprotein cholesterol following oral administration of compound in normal chow-fed rats at 100 mg/kg/day for 4 days; type: functional
Summary of the method: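 Chow-fed male Sprague–Dawley CD rats, 60–80 g, gavaged 100 mg/kg/day for 4 days in 1.3% Tween 80/0.25% CMC. Fasted overnight, bled 24 h after the last dose. Total cholesterol and glycerol-blanked triglycerides read enzymatically; lipoproteins by FPLC with cholesterol per fraction. % change versus control; six per group, p < 0.05.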

Rattus norvegicus [24] = test: Effect of compound on serum high-density lipoprotein cholesterol concentration in chow-fed male rats at a dose of 50 mg/kg/day; type: functional, organism-based
Summary of the method: as §4

Rattus norvegicus [25] = test: Effect of compound on liver weight in 6th group of normal chow-fed male rats after a dose of 50 mg/kg/day; type: functional
Summary of the method: as §3

CCN1CC(=O)N(c2cc(Cl)ccc2C)C1=S
Level (Cricetinae gen. sp. [1]): 345 U l-1 | Change (Cricetinae gen. sp. [2]): 43% | Liver weight (Mesocricetus auratus [3]): 8.95 g | Relative liver weight (Rattus norvegicus [4]): 4.5% | Level (Rattus norvegicus [5]): 61 U l-1 | Level (Rattus norvegicus [6]): 216 U l-1 | Serum level (Cricetinae gen. sp. [7]): 102 mg/dL | Change (Cricetinae gen. sp. [8]): -3.3% | Level (Rattus norvegicus [9]): 1140 U l-1 | Serum level (Rattus norvegicus [10]): 18 mg/dL | Level (Cricetinae gen. sp. [11]): 136 U l-1 | Level (Cricetinae gen. sp. [12]): 639 U l-1 | Body weight (Mesocricetus auratus [13]): 10.2 g | Serum level (Rattus norvegicus [14]): 104 mg/dL | Serum level (Rattus norvegicus [15]): 72.9 mg/dL | Serum level (Rattus norvegicus [16]): 73.1 mg/dL | Change (Rattus norvegicus [17]): 132% | Level (Rattus norvegicus [18]): 815 U l-1 | Level (Rattus norvegicus [19]): 58 U l-1 | Serum level (Rattus norvegicus [20]): 3.65 µg/dL | Serum level (Rattus norvegicus [21]): 58 mg/dL | Level (Rattus norvegicus [22]): 78 U l-1 | Change (Rattus norvegicus [23]): 89.1% | Serum level (Rattus norvegicus [24]): 87.3 mg/dL | Liver weight (Rattus norvegicus [25]): 7.3 g
